The source of these data is ChEMBL document CHEMBL1148265, “Synthesis and biological activity of N-aryl-2-aminothiazoles: potent pan inhibitors of cyclin-dependent kinases” (Bioorg Med Chem Lett, 2004).

For orientation: IC50 means the midpoint of a concentration-inhibition curve. Lower therefore signals higher potency. As usually defined, the T/C is the ratio of treated to control.

Assay [1] deals with A2780. The assay is described as follows: Cytotoxic effect on human ovarian (A2780) cancer cell line. The class given is functional, cell-based.
Assay [2] deals with Cyclin-dependent kinase 1/cyclin B (Homo sapiens, UniProt P06493). The assay is described as follows: Inhibition of cyclin-dependent kinase 1-cyclin B. It is filed as protein-complex assay. The method in brief:
(§1)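 Cell-free kinase assay with the CDK/cyclin complex as enzyme. Read-out is phosphorylation of RB protein as substrate. IC50 values were reported.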

The target of assay [3] is Cyclin-dependent kinase 2/cyclin E (Homo sapiens, UniProt P24941). The experiment in a line: Inhibition of Cyclin-dependent kinase 2-cyclin E. It is filed as protein-complex assay. The method in brief: as §1
For assay [4], the target named is Cyclin-dependent kinase 4/cyclin D (Homo sapiens, UniProt P11802). The experiment in a line: Inhibition of Cyclin-dependent kinase 4-cyclin D. It is filed as protein-complex assay. The method in brief: as §1
For assay [5], the system named is Mus musculus. The experiment in a line: In vivo anticancer activity of compound was determined as increase in survival time of treated groups versus untreated control against P388 murine leukemia in mice at 4 mg/kg. The class given is functional. Summed up: (§2)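 P388 murine leukemia cells implanted ip into immunocompetent mice. Drug given ip right after implantation, then once daily for 7 days (qdx7). Efficacy read as increase in lifespan, reported as the ratio of lifespan of the treated group (T) to the control group (C) (%T/C).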

The species named for assay [6] is Mus musculus. The assay is described as follows: Compound was tested binding to mouse serum. The class given is functional. The method in brief:
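Free versus bound fraction measured by equilibrium dialysis against mouse serum.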

For assay [7], the system named is Mus musculus. The assay is described as follows: In vivo anticancer activity of compound was determined as increase in survival time of treated groups versus untreated control against P388 murine leukemia in mice at 90 mg/kg. It is filed as functional. The method in brief:
as §2

On to `CC(C)(C)c1cnc(CSc2cnc(Nc3cccnc3)s2)o1`, for which the IC50 was determined as 50 nM in assay [1], 10 nM in assay [2], 3 nM in assay [3] and 130 nM in assay [4].

As for `CC(C)(C)c1cnc(CSc2cnc(NC(=O)Cc3cccnc3)s2)o1`, the IC50 came to 240 nM in assay [1], 80 nM in assay [2], 5 nM in assay [3] and 1090 nM in assay [4].

With `CC(C)(CO)CNCc1ccc(Nc2ncc(SCc3ncc(C(C)(C)C)o3)s2)nc1`, the IC50 in assay [1] is 3 nM; in assay [2], 18 nM; in assay [3] it was 3 nM; in assay [4], 26 nM. Also, in assay [5], the T/C is 156%. Further, in assay [6], the Binding is recorded as 90%.

As to `CC(C)(C)c1cnc(CSc2cnc(Nc3ccccc3)s2)o1`, the IC50 was found to be 140 nM in assay [1], 12 nM in assay [2], 4 nM in assay [3] and 78 nM in assay [4].

As for `CC(C)(C)c1cnc(CSc2cnc(Nc3ccc(S(=O)(=O)NCCO)cc3)s2)o1`, the IC50 in assay [1] is 69 nM; in assay [2] it was 10 nM; in assay [3] it was 2 nM; in assay [4], 233 nM. For the same compound, in assay [7], the T/C amounted to 180%. In assay [6], this compound showed a Binding of 97%.

`CC(C)(C)c1cnc(CSc2cnc(Nc3ccccn3)s2)o1`: the IC50 in assay [1] came out at 10 nM; in assay [2], 4 nM; in assay [3], 2 nM; in assay [4] it was 9 nM.
